What was measured:
Format in all cases: functional
[1] = system: Bacillus subtilis; experiment: Antibacterial activity against Bacillus subtilis 154921 at 1 mg/ml after 24 hrs by agar-well diffusion technique; conditions: Bacillus subtilis, 154921, 24 h; read-out: DIZ
Outline: (§1)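 Each bacterial strain (0.1 ml) was spread on nutrient agar, and 4 mm wells were cut with a sterile cork borer. Wells were loaded with test chemical at a final 1 mg ml^-1, then incubated at 37 °C for 24 h. Inhibition zone diameters around the wells were measured, averaged over 3 replicas.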

[2] = system: Escherichia coli; experiment: Antibacterial activity against Escherichia coli 124300 at 1 mg/ml after 24 hrs by agar-well diffusion technique; conditions: Escherichia coli, 124300, 24 h; read-out: DIZ; outline: as §1
[3] = system: Staphylococcus aureus; experiment: Antibacterial activity against Staphylococcus aureus 155554A at 1 mg/ml after 24 hrs by agar-well diffusion technique; conditions: read-out: DIZ; outline: as §1
[4] = system: Candida albicans; experiment: Antifungal activity against Candida albicans 155965 at 1 mg/ml after 48 hrs by agar-well diffusion technique; conditions: Candida albicans, 155965, 48 h; read-out: DIZ
Outline: (§2)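 Yeast (0.1 ml) was spread on potato dextrose agar, and 4 mm wells were cut with a sterile cork borer. Wells were loaded with test chemical at a final 1 mg ml^-1, then incubated at 25 °C for 48 h. Inhibition zones around the wells were measured, averaged over 3 replicas.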

[5] = system: Pseudomonas aeruginosa; experiment: Antibacterial activity against Pseudomonas aeruginosa 155250A at 1 mg/ml after 24 hrs by agar-well diffusion technique; conditions: read-out: DIZ; outline: as §1
[6] = system: Serratia marcescens; experiment: Antibacterial activity against Serratia marcescens 155449 at 1 mg/ml after 24 hrs by agar-well diffusion technique; conditions: Serratia marcescens, 155449, 24 h; read-out: DIZ; outline: as §1
[7] = system: Saccharomyces cerevisiae; experiment: Antifungal activity against Saccharomyces cerevisiae 156250 at 1 mg/ml after 48 hrs by agar-well diffusion technique; conditions: Saccharomyces cerevisiae, 156250, 48 h; read-out: DIZ; outline: as §2

| SMILES | zone of inhibition at 1000 µg/mL [1] [mm] | zone of inhibition at 1000 µg/mL [2] [mm] | zone of inhibition at 1000 µg/mL [3] [mm] | zone of inhibition at 1000 µg/mL [4] [mm] | zone of inhibition at 1000 µg/mL [5] [mm] | zone of inhibition at 1000 µg/mL [6] [mm] | zone of inhibition at 1000 µg/mL [7] [mm] |
| --- | --- | --- | --- | --- | --- | --- | --- |
| COc1ccc(-c2c(C#N)c(=N)n3c([nH]c(=O)c4c(-c5ccccc5)csc43)c2C#N)cc1 | 2 | 3.3 | 0 | 0 | 14 | 2 | 0 |
| N#Cc1c(-c2ccccc2)csc1N | 14.6 | 10.6 | 21 | 18 | 10.6 | 11.3 | 16 |
| N#Cc1c(-c2ccc(Cl)cc2)csc1N | 11 | 4 | 6.6 | 2.6 | 5 | 0 | 7 |
| CN(C)/C=C(\C#N)C(=O)Nc1scc(-c2ccccc2)c1C#N | 1.6 | 4 | 0 | 4 | 10.8 | 3.3 | 1.3 |
| N#Cc1c(-c2cccs2)c(C#N)c2[nH]c(=O)c3c(-c4ccccc4)csc3n2c1=N | 3.3 | 4 | 0 | 0 | 11.3 | 0 | 0 |
| COc1ccc(-c2c(C#N)c(=N)n3c([nH]c(=O)c4c(-c5ccc(Cl)cc5)csc43)c2C#N)cc1 | 2 | 4 | 0 | 0 | 13.1 | 4 | 0 |
| N#Cc1c(-c2cccs2)c(C#N)c2[nH]c(=O)c3c(-c4ccc(Cl)cc4)csc3n2c1=N | 2 | 4 | 0 | 12 | 10.6 | 2.6 | 0 |
| N#Cc1cc(C#N)c2[nH]c(=O)c3c(-c4ccccc4)csc3n2c1=N | 2 | 4 | 0 | 2.6 | 9 | 6.6 | 1.3 |
| N#Cc1cc(C#N)c2[nH]c(=O)c3c(-c4ccc(Cl)cc4)csc3n2c1=N | 6 | 2 | 2.6 | 0 | 8 | 3.3 | 0 |
| N#Cc1c(-c2ccccc2)csc1NC(=O)c1cc2ccccc2[nH]c1=O | 11 | 8.6 | 12 | 16 | 10 | 6 | 14 |
| N#Cc1c(-c2ccc(Cl)cc2)csc1NC(=O)c1cc2ccccc2[nH]c1=O | 10.5 | 8 | 8 |  | 11 |  |  |
| CCOC(=O)c1sc(NC(=O)/C(C#N)=N/Nc2ccccc2)c(C#N)c1C | 13 | 0 | 14 | 0 | 6 | 2.6 | 0 |
| N#CCC(=O)Nc1scc(-c2ccccc2)c1C#N | 2 | 4 | 0 | 4 | 4 | 2 | 2.6 |
| N#CCC(=O)Nc1scc(-c2ccc(Cl)cc2)c1C#N | 4.6 | 4 | 0 | 0 | 4 | 1.3 | 3 |

From ChEMBL document CHEMBL2021764, “2-Aminothiophenes as building blocks in heterocyclic synthesis: synthesis and antimicrobial evaluation of a new class of pyrido[1,2-a]thieno[3,2-e]pyrimidine, quinoline and pyridin-2-one derivatives” (2012)
